Data set [1] has as its system Plasmodium falciparum. Description: Antimalarial activity against chloroquine-resistant Plasmodium falciparum W2. It counts as functional, organism-based. In a few lines:
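Ring-stage parasites (1% parasitaemia in human red cells, sorbitol-synchronised) exposed to compounds for 48 h at 37 °C in RPMI-1640 with 25 mM HEPES pH 7.4 and 10% heat-inactivated human serum. Cells then fixed in 2% HCHO/PBS, stained with 1 nM YOYO-1 in PBS containing 100 mM NH₄Cl and 0.1% Triton X-100, and counted by flow cytometry (ex 488/em 520 nm). IC50 derived by curve fitting.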

Data set [2] can be described thus: Binding to hematin monomer.
Data set [3] in a line: Selectivity ratio of IC50 for human HepG2A16 cells to IC50 for Plasmodium falciparum W2. In kind it is ADME. The method in brief: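 Ratio of HepG2 A16 cytotoxicity IC₅₀ (48 h) to W2 IC₅₀. The W2 assay used sorbitol-synchronized ring stages at 1% parasitemia in human RBCs, 48 h at 37 °C in RPMI-1640 with 25 mM HEPES pH 7.4 and 10% heat-inactivated human serum. Cells were then fixed in 2% HCHO, stained with 1 nM YOYO-1 and counted by flow cytometry.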

Data set [4] is described as follows: Cytotoxicity against human HepG2A16 cells. In kind it is cell-based. The method in brief:
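HepG2 A16 human hepatic cells seeded at 1 × 10⁴ cells/well and exposed to a range of concentrations for 48 h under standard culture conditions. IC₅₀ (50% growth inhibition) read from plots of degree of cell injury against concentration.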

Structures are written as SMILES. Where only a bound is given, the exact number is not on record here.

What is called IC50 is the midpoint of a concentration-inhibition curve. For `CCN(CC)CCOc1c2ccc(Cl)cc2nc2c1[nH]c1ccc(Cl)cc12`, inhibition in data set [1] was half-maximal at 0.55 µM (IC50).

In the case of `CCN(CC)CCOc1c2ccc(Cl)cc2nc2c1[nH]c1ccccc12`, half-maximal inhibition in data set [1] (IC50) required 1.33 µM. Further, the log Kass in data set [2] came to 5.1.

In the case of `CCN(CC)CCn1c2ccccc2c2c1c(=O)c1ccccc1n2CCN(CC)CC`, in data set [3], the selectivity ratio is 16. Also, the IC50 in data set [1] came to 0.267 µM; in data set [4] it was 4.33 µM. The log Kass in data set [2] was determined as 4.9.

As to `O=c1c2ccc(Cl)cc2[nH]c2c1[nH]c1ccc(Cl)cc12`, the half-maximal inhibitory concentration (IC50) in data set [1] was over 10 µM. Further, the log Kass in data set [2] is 4.9.

With `CCN(CC)CCOc1c2ccc(Cl)cc2nc2c3cc(Cl)ccc3n(CCN(CC)CC)c12`, the selectivity ratio in data set [3] was found to be 98. Also, the values for the 50% inhibitory concentration (IC50) in data set [1] and in data set [4] were 0.051 µM and 5 µM, respectively. The log Kass in data set [2] was 5.2.

As for `CCN(CC)CCn1c2ccccc2c2c1c(=O)c1ccc(Cl)cc1n2CCN(CC)CC`, in data set [3], the selectivity ratio amounted to 33. Moreover, the IC50 is 0.202 µM in data set [1] and 7 µM in data set [4]. In addition, the log Kass in data set [2] was 4.9.

Take `CCN(CC)CCOc1c2ccc(Cl)cc2nc2c3ccccc3n(CCN(CC)CC)c12`: in data set [3], the selectivity ratio amounted to 44. The IC50 in data set [1] was 0.186 µM; in data set [4], 8 µM. For the same compound, in data set [2], the log Kass is 4.9.

For the compound `O=c1c2ccccc2[nH]c2c1[nH]c1ccccc12`, in data set [3], the selectivity ratio was under 2. The half-maximal inhibitory concentration (IC50) in data set [1] is over 10 µM; in data set [4], 21 µM. In addition, the log Kass in data set [2] stood at 4.7.

In the case of `CCN(CC)CCOc1c2ccccc2nc2c1[nH]c1ccccc12`, the selectivity ratio in data set [3] is 3.6. In addition, the half-inhibitory concentration (IC50) in data set [1] turned out to be 2.64 µM; in data set [4] it was 9 µM. Moreover, the log Kass in data set [2] amounted to 5.

With `CCN(CC)CCn1c2ccc(Cl)cc2c2c1c(=O)c1ccc(Cl)cc1n2CCN(CC)CC`, the selectivity ratio in data set [3] worked out at 31. The values for the IC50 in data set [1] and in data set [4] were 0.334 µM and 11 µM, respectively. The same compound had a log Kass in data set [2] of 5.1.

On to `CCN(CC)CCOc1c2ccccc2nc2c3ccccc3n(CCN(CC)CC)c12`, for which the selectivity ratio in data set [3] was 12. For the same compound, the IC50 in data set [1] came out at 0.539 µM; in data set [4], 7 µM. Moreover, the log Kass in data set [2] was 4.9.

In data set [1], `O=c1c2ccc(Cl)cc2[nH]c2c1[nH]c1ccccc12` returned a concentration for half-maximal inhibition (IC50) of 8.42 µM. This compound returned a log Kass in data set [2] of 5.

Values taken from ChEMBL document CHEMBL1255558, “Bis-alkylamine quindolone derivatives as new antimalarial leads” (Bioorg Med Chem Lett, 2010).
